Measured values: ChEMBL document CHEMBL1123586, “3-[(2-ethoxyphenoxy)methyl]piperidine derivatives. Synthesis and antidepressant activity” (J Med Chem, 1987)
pIC50: −log10 of the molar value.

Experiments:
Sus scrofa [1] = organism: Sus scrofa; experiment: Tested for in vitro reuptake inhibition of [3H]dopamine in pig striatal synaptosomes.; type: functional; conditions: Brain
Outline: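 Pig corpus striatum synaptosomes (slaughterhouse brains) take up [3H]DA (2 nM) with the compound present. Nonspecific transport is defined with benztropine and also by incubation at 0–4 °C without drug. IC50 for specific uptake by log-probit analysis over four concentrations, each in triplicate.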

Mus musculus [2] = experiment: Amphetamine antagonistic activity on peroral administration in mice.;value ranges from (5.1-5.9); type: functional
Sus scrofa [3] = organism: Sus scrofa; experiment: Tested for in vitro reuptake inhibition of [3H]-5-hydroxy tryptamine in pig frontal synaptosomes.; type: functional; conditions: Brain
Outline: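 Synaptosomes from frontal cortex of slaughterhouse pig brain take up [3H]-5-HT (4 nM) with the compound present. Nonspecific uptake is defined with chlorimipramine and also by incubating at 0–4 °C without drug. IC50 for specific uptake by log-probit analysis, four concentrations, each in triplicate.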

Mus musculus [4] = experiment: Antidepressant activity was assessed from the ability to antagonize reserpine-induced hypothermia on peroral administration in mice;value ranges from (13.5-19.1); type: functional
Sus scrofa [5] = organism: Sus scrofa; experiment: Tested for in vitro reuptake inhibition of [3H]norepinephrine in pig occipital synaptosomes.; type: functional; conditions: Brain
Outline: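 [3H]NE (15 nM) uptake into occipital cortex synaptosomes from slaughterhouse pig brain, measured with the compound present. Nonspecific transport is defined with desipramine and also by incubation at 0–4 °C without drug. IC50 for specific uptake from log-probit analysis, four concentrations, each in triplicate.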

Mus musculus [6] = experiment: Compound dose that causes lethality (acute toxicity) was determined by administering perorally in mice.; type: organism-based; conditions: in vivo, po
Mus musculus [7] = experiment: Antidepressant activity was assessed from the ability to antagonize reserpine-induced palpebral ptosis on peroral administration in mice.;Value ranges from (0.9-3.1).; type: functional
Mus musculus [8] = experiment: Pentylenetetrazole antagonistic activity on peroral administration in mice; inactive at this dose.; type: functional
Mus musculus [9] = experiment: Antidepressant activity was assessed from the ability to antagonize reserpine-induced hypothermia on peroral administration in mice;inactive at this dose..; type: functional
Mus musculus [10] = experiment: Antidepressant activity was assessed from the ability to antagonize reserpine-induced palpebral ptosis on peroral administration in; inactive at this dose.; type: functional
Mus musculus [11] = experiment: Amphetamine antagonistic activity on peroral administration in mice; inactive at this dose.; type: functional
Mus musculus [12] = experiment: Pentylenetetrazole antagonistic activity on peroral administration in mice; inactive at this dose..; type: functional
Mus musculus [13] = experiment: Antidepressant activity was assessed from the ability to antagonize reserpine-induced palpebral ptosis on peroral administration in mice;value ranges from (2.7-5.4.); type: functional
Mus musculus [14] = experiment: Antidepressant activity was assessed from the ability to antagonize reserpine-induced hypothermia on peroral administration in mice;value ranges from (11.1-31.); type: functional
Mus musculus [15] = experiment: Amphetamine antagonistic activity on peroral administration in mice; value ranges from (7.4-19.7.); type: functional
Mus musculus [16] = experiment: Pentylenetetrazole antagonistic activity on peroral administration in mice; Value ranges from (24.5-41.4); type: functional
Mus musculus [17] = experiment: Antidepressant activity was assessed from the ability to antagonize reserpine-induced palpebral ptosis on peroral administration in mice; Value ranges from (1.3-3.4).; type: functional
Mus musculus [18] = experiment: Amphetamine antagonistic activity on peroral administration in mice; Value ranges from (29.4-65.9); type: functional

Row | SMILES | pIC50 (Sus scrofa [1]) | ED (Mus musculus [2]) | pIC50 (Sus scrofa [3]) | ED (Mus musculus [4]) | pIC50 (Sus scrofa [5]) | LD (Mus musculus [6]) | ED (Mus musculus [7]) | ED (Mus musculus [8]) | ED (Mus musculus [9]) | ED (Mus musculus [10]) | ED (Mus musculus [11]) | ED (Mus musculus [12]) | ED (Mus musculus [13]) | ED (Mus musculus [14]) | ED (Mus musculus [15]) | ED (Mus musculus [16]) | ED (Mus musculus [17]) | ED (Mus musculus [18])
1 | CCOc1ccccc1OCC1(O)CCCNC1 (stereo not given) | 4.70 | 5.5 mg/kg | 4.19 | 15.2 mg/kg | 6.18 | 150 mg/kg | 1.5 mg/kg | > 50 mg/kg | – | – | – | – | – | – | – | – | – | –
2 | CCOc1ccccc1OCC1(OC)CCCNC1 (stereo not given) | 4.17 | – | 3.96 | – | 5.89 | 200 mg/kg | – | – | > 25 mg/kg | > 25 mg/kg | > 50 mg/kg | > 50 mg/kg | – | – | – | – | – | –
3 | CCOc1ccccc1OCC1CCCNC1 (stereo not given) | 4.21 | – | 4.02 | – | 6.01 | 300 mg/kg | – | > 50 mg/kg | – | – | – | – | 3.7 mg/kg | 17 mg/kg | 9.4 mg/kg | – | – | –
4 | CNCCCN1c2ccccc2CCc2ccccc21 [DESIPRAMINE] | 5.21 | – | 6.38 | – | 8.49 | 300 mg/kg | – | – | – | – | – | – | – | – | – | 33.1 mg/kg | 1.8 mg/kg | 40.3 mg/kg
5 | CCOc1ccccc1OCC1CNCCO1 (stereo not given) [VILOXAZINE] | 4.42 | – | 4.70 | – | 6.66 | 600 mg/kg | – | – | – | – | – | – | – | – | – | – | – | –
